Assay outcomes from PubChem BioAssay.
A selection: hits, their analogues and other compounds. The true share with any hit is near 3%.
SR-BI DiI-HDL act: enhances SR-BI lipid uptake from DiI-HDL; CHO ldlA[mSR-BI] cells, DiI-HDL uptake fluorescence, 3 h; 100 = double the neutral-control signal; activation, % at 12.5 µM; actives 0.096% (n = 320,000);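 active means mean replicate activation of at least 60% and every replicate at or above 60%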;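 further: 0% = median plate neutral-control signal and 100% = twice that signal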
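Assay system: LDL receptor-deficient CHO ldlA cells overexpressing murine SR-BI / Medium: BSA-supplemented, HEPES-buffered Ham's F12, pH 7.4 / Probe or stimulus: DiI-labelled HDL at 10 µg/mL final / Timing: compound with DiI-HDL co-incubation, 3 h at 37 °C / Technique: bottom-read cell fluorescence after medium removal, ex 550/em 595 nm / Measure: HDL uptake via cellular fluorescence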
ANO1 activ: mouse TMEM16A channel activation, primary screen; HEK293 TMEM16A/YFP-H148Q/I152L, iodide quench fluorescence; stronger effect = lower value; B-score at 10 µM; actives 0.3% (n = 340,000);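 active means fluorescence-ratio B-score plate-corrected deviation score at least 3 library SD below zero, with starting fluorescence score within 5 deviations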;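 further: channel opened by trigger with iodide after compound preincubation; score built on the fluorescence ratio of max minus min over baseline; more negative score means more quench and so TMEM16A activation or potentiation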
FID counter: counter-screen for HCV NS3 helicase inhibitors: DNA intercalator displacement; actives 0.17% (n = 290,000); AID 1845; DNA fluorescent intercalator displacement, fluorescence; inhibition, % at 7.9 µM; in the data active means inhibition above about 37%;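 further: 0% = vehicle and 100% = reference compound; higher means more ethidium bromide displaced from hairpin DNA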
Kir21 inh: blocks the mouse Kir2.1 inward-rectifier potassium channel; actives 0.85% (n = 310,000); HEK293-Kir2.1, FluxOR thallium flux fluorescence; stronger effect = lower value; P35561; B-score at 10 µM; AID 1672;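 active means fluorescence ratio B-score at or below minus 3 SD of library scores, with starting-brightness B-score within 2 SD, cut at about -4.2 in these data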;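 further: channel flux triggered by added potassium and thallium sulfate stimulus; B-score of peak minus minimum fluorescence over baseline after thallium stimulus; more negative B-score means stronger Kir2.1 block with less thallium influx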
SR-BI HDL uptake: blocks mouse SR-BI lipid uptake from DiI-HDL | ldlA[mSR-BI] CHO cells, DiI-HDL uptake fluorescence, 3 h | actives 0.96% (n = 320,000) | inhibition, % at 12.5 µM;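 active means mean replicate inhibition of at least 70% and a set share of replicates each scoring 70 or more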;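 further: 0% = median of neutral control wells and 100% = median of positive control wells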
Target sequence (Q61009 whole entry, looked up): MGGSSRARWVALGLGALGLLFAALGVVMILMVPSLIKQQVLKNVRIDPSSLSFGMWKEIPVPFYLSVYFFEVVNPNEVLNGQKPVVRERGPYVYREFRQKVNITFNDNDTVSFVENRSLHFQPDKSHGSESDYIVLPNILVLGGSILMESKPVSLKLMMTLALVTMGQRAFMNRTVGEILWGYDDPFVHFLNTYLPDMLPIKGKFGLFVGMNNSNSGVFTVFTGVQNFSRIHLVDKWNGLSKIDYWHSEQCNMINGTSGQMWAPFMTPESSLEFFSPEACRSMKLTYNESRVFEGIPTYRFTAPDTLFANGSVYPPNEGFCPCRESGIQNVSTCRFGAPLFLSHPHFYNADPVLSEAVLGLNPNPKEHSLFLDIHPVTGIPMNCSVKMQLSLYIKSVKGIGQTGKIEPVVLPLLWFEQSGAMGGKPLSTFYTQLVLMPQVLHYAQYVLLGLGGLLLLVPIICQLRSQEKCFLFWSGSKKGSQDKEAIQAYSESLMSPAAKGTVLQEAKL
ANO1 block: blocks the mouse calcium-activated chloride channel TMEM16A; normalized B-score (activity score, 25-100; higher = stronger inhibition) at 10 µM; HEK293 TMEM16A/YFP iodide influx fluorescence, ionomycin; AID 588511; Q8BHY3; actives 1.2% (n = 310,000);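 active means ratio plate-corrected score three or more library SD toward inhibition, starting fluorescence score within five deviations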;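 further: score derived from kinetic fluorescence span divided by baseline fluorescence per well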
Starred values were filed as active, the others as inactive; i = inactive; · = no result given.

SMILES | SR-BI DiI-HDL act | ANO1 activ | FID counter | Kir21 inh | SR-BI HDL uptake | ANO1 block
Cn1c(N)c(S(=O)(=O)N2CCCC2)c(=O)n(C)c1=O | -13.2 | i | -2.5 | 0.89 | 13.2 | i
COc1cc(CNc2nc(C)c([N+](=O)[O-])c(C)c2C#N)cc(OC)c1 | -75.8 | i | -1.6 | 0.01 | 75.8* | i
Cc1ccc(N/N=C(\C#N)C(N)=S)c(C)c1 | -77.5 | i | 6.8 | -2.21 | 77.5* | i
CCc1nnc(NC(=O)c2ccc(OCc3c(C)noc3C)c(OC)c2)s1 | -84.2 | i | -24.5 | 1.21 | 84.2* | i
COc1ccc(C(=O)/C(C#N)=N/Nc2ccccc2[N+](=O)[O-])cc1 | 4.5 | i | 9.2 | 1.43 | -4.5 | i
CCCNC(=O)c1nnsc1S(=O)c1ccc(Cl)cc1 (configuration not stated) | -9.4 | i | 5.3 | -6.12* | 9.4 | ·
CN1CCc2c(sc3c2C(=O)NC(c2cccs2)N3)C1 (configuration not stated) | 6.9 | i | -1.7 | 2.03 | -6.9 | i
N#Cc1nc(Cc2cccc3ccccc23)oc1N1CCCCC1 | -3.8 | -23* | -2.2 | 0.02 | 3.8 | 100*
CCOC(=O)c1nc(NCc2ccccc2)c2ccccc2n1 | 4.8 | i | -18.8 | -0.7 | -4.8 | i
CCN1CCN(C(=O)c2cnn3c(C(F)F)cc(-c4ccc(C)cc4)nc23)CC1 | -28.1 | · | -1.4 | 0.17 | 28.1 | i
COc1ccc(Cl)cc1Nc1nc(-c2sc(NC(=O)CC(C)C)nc2C)cs1 | -49.2 | i | -1.1 | -1.1 | 49.2 | i
CC(C)NCC(O)Cn1c2c(c3ccccc31)CCc1c-2cnn1-c1ccccc1 (configuration not stated) | -13.7 | i | 25.4 | -6.09* | 13.7 | i
COc1ccc(C(=O)/C(C#N)=N/Nc2ccc([N+](=O)[O-])cc2)cc1 | -38.2 | i | 0.5 | 4.34 | 38.2 | 25*
Nc1c(Cl)cc(-c2cn(CCC(=O)O)c(-c3ccncc3)n2)cc1Cl | 24.9 | i | · | · | -24.9 | i
COc1ccc(-n2cccc2/C=C/[N+](=O)[O-])cc1 | -19.2 | i | -8.2 | -4.76* | 19.2 | i
Fc1ccc(CNCc2ccco2)cc1 | -29.1 | i | 2.9 | 0.33 | 29.1 | i
C=CCNC(=O)COC(=O)c1ccc(Cl)c(S(N)(=O)=O)c1 | 9.4 | -29.5* | -1.7 | 0.3 | -9.4 | i
Cc1ccc(S(=O)(=O)N(C(=O)c2ccncc2)c2ccc(OC(=O)c3ccncc3)c3ccccc23)cc1 | 429.6* | i | 1.8 | -0.72 | -429.6 | i
CCCn1cc(SCC(=O)NCc2ccc3c(c2)OCO3)c2ccccc21 | -13.6 | i | -20.7 | 0.47 | 13.6 | i
O=C(Nc1ccc(F)c(Cl)c1)Nc1csc2ccccc12 | -87.2 | i | 4.3 | -0.8 | 87.2* | i
CC(C)CC(=O)Nc1ccc2oc(-c3ccncc3)nc2c1 | -10.3 | i | -18.9 | -2.51 | 18.7 | i
CCn1c(SCC(=O)N2CCN(c3ccccc3)CC2)nnc1-c1c[nH]c2ccccc12 | -63.8 | i | -33.5 | -0.35 | 63.8 | i
C[C@H](NC(=O)OC(C)(C)C)c1nnc(SCC(=O)Nc2cccc(Cl)c2)o1 | -27.0 | i | -19.2 | -4.31* | 27.0 | i
O=C(N/N=C\c1c(O)ccc2ccccc12)c1cncc(Br)c1 | -142.7 | i | -18.8 | -12.6 | 142.7* | i
O=C(N/N=C/c1ccccn1)c1ccc(Br)o1 | 28.3 | i | 5.2 | -0.54 | -28.3 | i
NS(=O)(=O)c1ccc(NC(=O)c2ccc(S(=O)(=O)N3CCCCCC3)cc2)cc1 | -12.2 | i | · | · | 12.2 | ·
COc1cc(/C=N/NC(=O)CN2CCCCC2)ccc1OCc1ccc(Br)cc1 | 15.7 | i | 9.7 | -6.56* | -15.7 | i
CCOC(=O)c1c(NC(=O)C2COc3ccccc3O2)sc2c1CC(C)(C)NC2(C)C (configuration not stated) | 48.0 | i | 43.5* | 1.04 | -48.0 | i
